Data published in ChEMBL document CHEMBL4513216, “Probing the Open Global Health Chemical Diversity Library for Multistage-Active Starting Points for Next-Generation Antimalarials” (ACS Infect Dis, 2020).

Test: Toxicity liver stage against HepG2, at 10uM
Assay type: cell-based
Design: test concentration 10 uM, cell line HepG2-A16-CD81EGFP
Settings: human, HepG2-A16-CD81EGFP cells; read-out: INHIBITION
Summary of the method: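 Uninfected HepG2-A16-CD81EGFP cells, 3 × 10^3 per well, 1536-well, plated on prespotted compound at 10 μM final, parasite-free screening media added to match infected plates; puromycin 10 μM positive, DMSO 0.5% negative; run in parallel with 48 h PbLuc assay at 37 °C, 5% CO2; viability by CellTiter-Glo luminescence, normalized to controls.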

CCCn1c(C)c(CC(=O)NCCOC)c2c1CC(C)(C)CC2=O
cytotoxicity at 10 µM: -1.01%

Cn1ccnc1CN1C[C@H](N2CCOCC2)[C@@H]2OCCC[C@@H]21
cytotoxicity at 10 µM: 7.19%

Cn1ccnc1CNCC1CCCN1c1cccnn1 (stereo unspecified)
cytotoxicity at 10 µM: -11.3%

CC(C)(C)c1nnc(CN2CCN(S(C)(=O)=O)CC2)o1
cytotoxicity at 10 µM: -4.32%

CCOC(=O)c1sc2ccsc2c1CNS(C)(=O)=O
cytotoxicity at 10 µM: -12%

O=C([C@H]1C[C@H]2OCC[C@H]2N(CCc2ccccc2)C1)N1CCCO1
cytotoxicity at 10 µM: -72.8%

CC(C)c1noc(CCCC(=O)NC2CCS(=O)(=O)C2)n1 (stereo unspecified)
cytotoxicity at 10 µM: 4.67%

CC(C)n1ccnc1C1CCCN(c2nc3ccccc3s2)C1 (stereo unspecified)
cytotoxicity at 10 µM: 5.07%

COCCCN(C)S(=O)(=O)c1ccc(C(F)(F)F)cc1C#N
cytotoxicity at 10 µM: -4.55%

CCCc1ncc(C(=O)N2CCOc3ncccc32)s1
cytotoxicity at 10 µM: 11.6%

Cc1ccc(-c2nc(C(=O)N3CCN(C(=O)N(C)C)CC3)cs2)c(C)c1
cytotoxicity at 10 µM: -7.98%

Cc1cnn(CCCNC(=O)C2CCCCN2Cc2cccnc2)c1 (stereo unspecified)
cytotoxicity at 10 µM: -8.97%

CSCCC(=O)N1CCCN(c2ccccc2C)CC1
cytotoxicity at 10 µM: -9.31%

Cc1ccnc(OCC(=O)N2CCCC2)n1
cytotoxicity at 10 µM: -10.2%

Cc1ccccc1-c1cncc(C2CCN(Cc3ccccn3)CC2)n1
cytotoxicity at 10 µM: -22.2%

CCSc1ncc(CN2CCC(O)(CN3CCOCC3)C(C)(C)C2)cn1 (stereo unspecified)
cytotoxicity at 10 µM: 7.49%

CSc1ccc(C2SCC(=O)Nc3c2c(=O)[nH]n3C2CCOCC2)cc1 (stereo unspecified)
cytotoxicity at 10 µM: -14.9%

CCc1ccsc1C(=O)N1CCCN(Cc2cnn(CC)c2)CC1
cytotoxicity at 10 µM: 0.501%

CCc1ccc(CN2CCCCC2c2n[nH]cc2-c2cc(C)no2)cc1 (stereo unspecified)
cytotoxicity at 10 µM: 35%

Cc1cnn(C2CCCN(C(=O)c3ccccc3-n3cnnn3)C2)c1 (stereo unspecified)
cytotoxicity at 10 µM: -6.92%

CC(NCCCc1cnn(C)c1)c1ccc(Cl)s1 (stereo unspecified)
cytotoxicity at 10 µM: 5.29%

CS(=O)(=O)Cc1ccc(C(=O)N2CCCC(n3cncn3)C2)o1 (stereo unspecified)
cytotoxicity at 10 µM: -9%

c1cnn(Cc2nnc3n2CCCN(Cc2ccsc2)C3)c1
cytotoxicity at 10 µM: -0.714%

CCc1nnnn1Cc1csc(N(C)C(C)=O)n1
cytotoxicity at 10 µM: 0.63%

N#Cc1cccc(S(=O)(=O)NC(=O)CCOCC(F)(F)F)c1
cytotoxicity at 10 µM: 12.4%

Cc1cc(NCC(C)C)ccc1C(=O)N(C)C
cytotoxicity at 10 µM: 9.86%

CCSc1nc2ccccc2c(=O)n1OCC(=O)OC
cytotoxicity at 10 µM: -5.49%

c1ccc(CN2CCO[C@H]3[C@H](OCCN4CCCC4)CC[C@@H]32)nc1
cytotoxicity at 10 µM: -1.5%

Cc1nnc(-c2cccc(C#N)c2)n1C1CCN(C2CC2)C1=O (stereo unspecified)
cytotoxicity at 10 µM: -11.8%

COCCc1noc(C2CCN(C(=O)Nc3cccs3)CC2)n1
cytotoxicity at 10 µM: -10.6%

CN1CCN(Cc2cccnc2)C(=O)C12CCN(Cc1ccco1)CC2
cytotoxicity at 10 µM: -4.34%

CN(C)C(=O)CN1CCC(c2nnc(Cn3cccn3)n2C2CC2)CC1
cytotoxicity at 10 µM: -6.65%

Cn1cc(CN2C[C@@H]3CCC[C@@H](OCc4cccnc4)[C@@H]3C2)cn1
cytotoxicity at 10 µM: -107%

O=C(c1coc2ccccc12)N1CCCC(O)(CO)CC1 (stereo unspecified)
cytotoxicity at 10 µM: 6.41%

Cc1nn(C(C)C)cc1S(=O)(=O)N(C)Cc1nonc1C
cytotoxicity at 10 µM: 11.6%

Cc1cc(C(=O)N2CCCC2CN2CCCC2)no1 (stereo unspecified)
cytotoxicity at 10 µM: 10%

O=C(CCC(=O)c1cccs1)NC1(C(=O)NCC2CC2)CCCC1
cytotoxicity at 10 µM: -10.6%

Cc1nc(CN(C)CC2CCCN2c2cccnn2)nc2ccccc12 (stereo unspecified)
cytotoxicity at 10 µM: -6.31%

CNc1cc(C)nc(N2Cc3cnn(Cc4ccc(F)cc4)c3C2)n1
cytotoxicity at 10 µM: 4.03%

Cc1cnn(CC2CCCN2C(=O)CCc2ccncc2)c1 (stereo unspecified)
cytotoxicity at 10 µM: -10.6%

CCc1ncc(CN(C)C2CCN(C(C)C)CC2)cn1
cytotoxicity at 10 µM: -3.91%

O=C(Cc1ccccn1)N1C[C@H]2CN(Cc3ccccn3)C[C@H]2C1
cytotoxicity at 10 µM: -108%

COCCS(=O)(=O)NC(C)c1ccc(-n2nc(C)cc2C)cc1 (stereo unspecified)
cytotoxicity at 10 µM: 1.91%

CCCC(=O)NCC1CCCN(Cc2cc(C)c(C)o2)C1 (stereo unspecified)
cytotoxicity at 10 µM: 8.82%

COc1ccc(Br)c(C(=O)NCC2CC2)c1
cytotoxicity at 10 µM: 23.4%

Cc1nn(C)c(N(C)C)c1CNCc1ccnc(N2CCCC2)c1
cytotoxicity at 10 µM: -11.4%

COCC1CN(Cc2ccc(OC)cc2)S(=O)(=O)c2cnccc2O1 (stereo unspecified)
cytotoxicity at 10 µM: -1.78%

COc1ccccc1C(NC(=O)CN(C)C(C)C)c1noc(C)n1 (stereo unspecified)
cytotoxicity at 10 µM: -3.21%

CC(C)c1cc(NC(=O)CNC2CCCN(c3cccnn3)C2)on1 (stereo unspecified)
cytotoxicity at 10 µM: -1.79%

Cn1cccc1C(=O)N1CCC2(CCCN(CC3CC3)C2=O)C1 (stereo unspecified)
cytotoxicity at 10 µM: -0.445%

Cc1cc2c(N3CCC(N(C)CCc4cnn(C)c4)CC3)ncnc2s1
cytotoxicity at 10 µM: 1.38%

CC(C)CN1CCCC1c1cc[nH]n1 (stereo unspecified)
cytotoxicity at 10 µM: 9.95%

Cc1cccc(NC(=O)c2cccc(OCc3nnnn3C)c2)n1
cytotoxicity at 10 µM: 3%

COCCOc1cccc(C(=O)N2CCCC(n3ccnc3C)C2)c1 (stereo unspecified)
cytotoxicity at 10 µM: -12%

CNC(=O)c1cc(C)n(-c2ccccc2)n1
cytotoxicity at 10 µM: -0.142%

O=C1N[C@H]2OCCC[C@H]2[C@H](c2ccccc2C(=O)O)N1
cytotoxicity at 10 µM: 2.62%
